Assay results: publication PMC7114156 (Antiviral Research, 2009)
Several values for one entry are separate records, joined by “and”; a condition that tells them apart may be missing. Equal entries are not always repeated. Where two headings read alike, the source gives them in different places. Marks after values point to notes of the source that are not given here.

Legend:
[1] = system: a variety of unrelated viruses; experiment: Replication of a variety of unrelated viruses in vitro; assay type: cell-based
W12-20850 cells = experiment: Growth of W12-20850 cells, actin DNA by qPCR; assay type: cell-based, human
[2] = Growth of HUVEC endothelial cells, MTS; assay type: cell-based; conditions: human
How it was run: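 Primary cells were plated in 96-well plates with serial dilutions of test compound, 3 nM to 100 μM, for 72 h at 37 °C. Read-out was CTG for resting B and CD4 T cells and MTS for PBMC, WI38 and HUVEC. Purity was 90–95% for B cells and 97% for CD4 cells. Activated PBMCs were stimulated with phytohemagglutinin plus IL2.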

Molt4 = experiment: Growth of Molt4, MTS; assay type: cell-based, human
How it was run: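 Cells were plated in 96-well plates in medium holding serial dilutions of test compound, 1 nM to 10 μM, with DMSO ≤1% (v/v) final. Growth was read by MTS after 72 h at 37 °C: 2 h with reagent plus phenazine methosulfate, then A490. K and Imax came from a fit to a modified Hill equation. Vero cells are African Green monkey.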

MT4 cells [3] = experiment: Apoptosis assay; assay type: cell-based, human; conditions: MT4, 20 h exposure
How it was run: (§1)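 Apoptosis read as cytoplasmic histone-associated DNA fragments with a Cell Death Detection ELISA kit. Exposure was 20 h for IM9 and MT4 and 40 h for W12 and U937. A405 was read kinetically at 30 °C, and the rate per hour came from linear regression of the linear portion. A Fas-activating antibody was the positive control.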

[4] = Growth of activated primary CD4 T cells, CTG; assay type: cell-based; conditions: human, CC50, host primary cell growth
HKC cells = experiment: mRNA measurement by RT-qPCR in HKC cells; assay type: cell-based, human; conditions: for Fold increase due to GSK983, ABCD1 mRNA / Fold increase due to GSK983, ABCG1 mRNA / Fold increase due to GSK983, ADAMTS5 mRNA / Fold increase due to GSK983, BIK mRNA / Fold increase due to GSK983, MDM2 mRNA / Fold increase due to GSK983, MGP mRNA / Fold increase due to GSK983, CDKN1A mRNA / Fold increase due to GSK983, CSF2 mRNA / Fold increase due to GSK983, IFI6 mRNA / Fold increase due to GSK983, IFI16 mRNA / Fold increase due to GSK983, MMP1 mRNA / Fold increase due to GSK983, IRF3 mRNA / Fold increase due to GSK983, IRF9 mRNA: HKC cells
Namalwa = experiment: Growth of Namalwa; assay type: cell-based, human; conditions: 72 h
How it was run: (§2)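 Cell lines carrying integrated viral genomes were plated in 96-well plates in medium with test compound. Growth was read by ATP luminescence (CellTiter-Glo) for HEK293 and WI38 VA13, and by MTS reduction (A490 after 2 h at 37 °C) for Namalwa, W12 20861, SiHa, Caski and HeLa. K and Imax came from a fit to a modified Hill equation.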

human keratinocyte (HKC) = experiment: Growth of uninfected human keratinocytes; assay type: cell-based; conditions: 4 days
How it was run: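 W12-20850 cells were seeded at 7.5 × 10^3 cells/well into 96-well plates containing test compound, 100 to 0.001 μM. Plates were held 4 days at 37 °C, 5% CO2. Growth was read by MTS (A490), and HPV16 DNA was then measured from the same cells. Uninfected human keratinocytes were run in parallel and read by MTS.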

[5] = Growth of resting PBMC, MTS; assay type: cell-based; conditions: human, resting PBMCs
EBV = experiment: Viral yield in IM9 cells by quantitative PCR; assay type: cell-based; conditions: data not shown
episomal HPV-16 DNA = experiment: Hybrid capture assay for HPV16 DNA in W12-20850 cells; assay type: cell-based
How it was run: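 W12-20850 cells seeded at 7.5 × 10^3/well onto compound (100 to 0.001 μM), 4 days at 37 °C, 5% CO2. MTS growth read, then same cells lysed in 0.2N NaOH/1% Igepal. Episomal HPV-16 DNA measured by hybrid capture: 90 °C 6.5 min, 42 °C overnight, anti-digoxigenin HRP, chemiluminescence. HPV DNA/MTS ratio expressed as % of untreated control. Fit to modified Hill equation.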

MT4 cells [6] = experiment: Growth of MT4 cell line; assay type: cell-based, human; conditions: for EC50: K ∼ EC50
CIN612 cells = experiment: Growth of CIN612 cells, MTS; assay type: cell-based, human
WI38 VA13 = experiment: Growth of WI38 VA13; assay type: cell-based, human
How it was run: as §2

W12 cells = experiment: Apoptosis assay; assay type: cell-based, human; conditions: W12, 40 h exposure
How it was run: as §1

HEK293 = experiment: Growth of HEK293; assay type: cell-based, human
How it was run: as §2

[7] = 10 nM, 24 h, not significantly different from 1
[8] = 100 nM, 24 h, not significantly different from 1
[9] = 100 nM, 48 h, not significantly different from 1
[10] = Homo sapiens, read-out: K, Growth, MTS

O=C(N[C@@H]1CCCc2c1[nH]c1ccc(Cl)cc21)c1ccccn1 [GSK983, N-[(1R)-6-Chloro-2,3,4,9-tetrahydro-1H-carbazol-1-yl]-2-pyridinecarboxamide]
Observed maximum inhibition of viral DNA ([1]; productive or episomal infections): 86–99%
EC50 ([1]; read-out: EC50 values, replication of a variety of unrelated viruses in vitro): 5 to 20 nM
EC50 (W12-20850 cells; Homo sapiens, W12-20850, read-out: K, Growth, Actin DNA, qPCR): 6 ± 0.4 nM
Imax, Growth, Actin DNA, qPCR (W12-20850 cells; W12-20850): 60 ± 1%
CC50 at 72 h [2]: > 10000 nM
EC50 (Molt4; Homo sapiens, MOLT-4, 72 h, read-out: K, growth, MTS): 13 ± 1.3 nM
Imax, Growth, MTS (Molt4; Molt4, T lymphoblast, 72 h): 85 ± 2%
Apoptosis (MT4 cells [3]): induced apoptosis
CC50 at 72 h [4]: 57000 nM
Fold increase due to GSK983, ABCD1 mRNA (HKC cells; 10 nM, 24 h): 2.0 fold
Fold increase due to GSK983, ABCG1 mRNA (HKC cells; 10 nM, 24 h): 2.5 fold
Fold increase due to GSK983, ADAMTS5 mRNA (HKC cells; 10 nM, 24 h): 2.6 fold
Fold increase due to GSK983, BIK mRNA (HKC cells; 10 nM, 24 h): 2.2 fold
Fold increase due to GSK983, MDM2 mRNA (HKC cells; 10 nM, 24 h): 2.1 fold
Fold increase due to GSK983, MGP mRNA (HKC cells; 10 nM, 24 h): 1.9 fold
Fold increase due to GSK983, CDKN1A mRNA (HKC cells; [7]): 1.7 ^b fold
Fold increase due to GSK983, CSF2 mRNA (HKC cells; [7]): 1 ^b fold
Fold increase due to GSK983, IFI6 mRNA (HKC cells; [7]): 1.3 ^b fold
Fold increase due to GSK983, IFI16 mRNA (HKC cells; [7]): 2.3 ^b fold
Fold increase due to GSK983, MMP1 mRNA (HKC cells; [7]): 5.8 ^b fold
Fold increase due to GSK983, ABCD1 mRNA (HKC cells; 10 nM, 48 h): 4.5 fold
Fold increase due to GSK983, ABCG1 mRNA (HKC cells; 10 nM, 48 h): 3.1 fold
Fold increase due to GSK983, ADAMTS5 mRNA (HKC cells; 10 nM, 48 h): 2.3 fold
Fold increase due to GSK983, BIK mRNA (HKC cells; 10 nM, 48 h): 1.8 fold
Fold increase due to GSK983, CDKN1A mRNA (HKC cells; 10 nM, 48 h): 1.6 fold
Fold increase due to GSK983, CSF2 mRNA (HKC cells; 10 nM, 48 h): 4.1 fold
Fold increase due to GSK983, IFI16 mRNA (HKC cells; 10 nM, 48 h): 2.7 fold
Fold increase due to GSK983, IRF3 mRNA (HKC cells; 10 nM, 48 h): 2.4 fold
Fold increase due to GSK983, MDM2 mRNA (HKC cells; 10 nM, 48 h): 3.2 fold
Fold increase due to GSK983, MGP mRNA (HKC cells; 10 nM, 48 h): 2.9 fold
Fold increase due to GSK983, MMP1 mRNA (HKC cells; 10 nM, 48 h): 2.2 fold
Fold increase due to GSK983, IRF9 mRNA (HKC cells; 10 nM, 48 h, not significantly different from 1): 1.5 ^b fold
Fold increase due to GSK983, ABCD1 mRNA (HKC cells; 100 nM, 24 h): 2.3 fold
Fold increase due to GSK983, ABCG1 mRNA (HKC cells; 100 nM, 24 h): 5.0 fold
Fold increase due to GSK983, BIK mRNA (HKC cells; 100 nM, 24 h): 2.3 fold
Fold increase due to GSK983, CDKN1A mRNA (HKC cells; 100 nM, 24 h): 1.8 fold
Fold increase due to GSK983, CSF2 mRNA (HKC cells; 100 nM, 24 h): 2.8 fold
Fold increase due to GSK983, IRF9 mRNA (HKC cells; 100 nM, 24 h): 1.6 fold
Fold increase due to GSK983, MDM2 mRNA (HKC cells; 100 nM, 24 h): 2.4 fold
Fold increase due to GSK983, MGP mRNA (HKC cells; 100 nM, 24 h): 2.0 fold
Fold increase due to GSK983, ADAMTS5 mRNA (HKC cells; [8]): 1.3 ^b fold
Fold increase due to GSK983, IFI6 mRNA (HKC cells; [8]): 1.1 ^b fold
Fold increase due to GSK983, IRF3 mRNA (HKC cells; [8]): 1.1 ^b fold
Fold increase due to GSK983, MMP1 mRNA (HKC cells; [8]): 5.2 ^b fold
Fold increase due to GSK983, ABCD1 mRNA (HKC cells; 100 nM, 48 h): 3.7 fold
Fold increase due to GSK983, ABCG1 mRNA (HKC cells; 100 nM, 48 h): 4.8 fold
Fold increase due to GSK983, ADAMTS5 mRNA (HKC cells; 100 nM, 48 h): 7.5 fold
Fold increase due to GSK983, BIK mRNA (HKC cells; 100 nM, 48 h): 3.7 fold
Fold increase due to GSK983, CDKN1A mRNA (HKC cells; 100 nM, 48 h): 4.3 fold
Fold increase due to GSK983, CSF2 mRNA (HKC cells; 100 nM, 48 h): 5.8 fold
Fold increase due to GSK983, MDM2 mRNA (HKC cells; 100 nM, 48 h): 2.9 fold
Fold increase due to GSK983, MGP mRNA (HKC cells; 100 nM, 48 h): 3.0 fold
Fold increase due to GSK983, MMP1 mRNA (HKC cells; 100 nM, 48 h): 5.0 fold
Fold increase due to GSK983, IFI16 mRNA (HKC cells; [9]): 0.8 ^b fold
Fold increase due to GSK983, IRF3 mRNA (HKC cells; [9]): 0.8 ^b fold
Fold increase due to GSK983, IRF9 mRNA (HKC cells; [9]): 1.5 ^b fold
Number of genes of the Pathway Set with significant increases in expression (HKC cells; primary human keratinocytes, at both 10 and 100 nM, 546 genes): 9 genes
EC50 (Namalwa; [10]): 10 ± 2 nM
Imax, Growth, MTS (Namalwa; Namalwa, EBV integrated): 66% and 66 ± 2.5%
Imax, Growth, MTS (human keratinocyte (HKC)): ∼100%
K, Growth, MTS (human keratinocyte (HKC)): 40,000 ± 11,800 nM
CC50 at 72 h [5]: 520000 nM
Viral yield in IM9 cells by quantitative PCR (EBV): decrease in parallel with inhibition of cell growth
Imax, Ratio, HPV DNA/MTS (episomal HPV-16 DNA; W12-20850): 90 ± 2%
K, Ratio, HPV DNA/MTS (episomal HPV-16 DNA; W12-20850): 4.9 ± 0.5 nM
EC50 (episomal HPV-16 DNA; read-out: K, DNA, hybrid capture, W12-20850, HPV type 16, 4 days): 4.5 ± 0.3 nM
EC50 (MT4 cells [6]; Homo sapiens, MT4, 72 h, read-out: K, cell line growth, MT4 (HTLV1), CTG, 72 h): 8 nM
Selectivity index (MT4 cells [6]; MT4 (HTLV1) vs activated CD4 T cell): 7600 ± 1000
EC50 (MT4 cells [6]; read-out: K, cell line growth, MT4 (HTLV1), CTG, 72 h): 7.5 ± 0.6 nM
Imax, Growth, MTS (CIN612 cells; CIN612): 70 ± 1%
EC50 (CIN612 cells; [10]): 2.8 ± 0.1 nM
EC50 (WI38 VA13; Homo sapiens, WI-38 VA13, 72 h, read-out: K, Growth, CTG): 16 ± 5 nM
Imax, Growth, CTG (WI38 VA13; WI38 VA13, SV40 integrated, 72 h): 28% and 28 ± 2%
Apoptosis (W12 cells): apoptosis did not occur
Imax, Growth, CTG (HEK293; HEK293, Adenovirus 5 integrated, 72 h): 52 ± 2%
EC50 (HEK293; Homo sapiens, HEK293, 72 h, read-out: K, Growth, CTG): 12 ± 2 nM
